Experimental data reported in ChEMBL document CHEMBL4689842, “EUbOPEN Chemogenomics Library wave 1” (2021).

Test system: HEK-293T
Experiment: Multiplex assay against HEK293T;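 for Population Tubulin-Different-Phenotype (%): share of the cells with healthy nuclei that show this phenotype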
Assay type: toxicity, cell-based
Conditions: human
How it was run: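 Compound was added to live cells that had been stained at seeding with Hoechst33342, BioTracker Green Microtubule Cytoskeleton Dye, MitoTracker Red and Annexin V Alexa Fluor 680, and imaging followed on a CQ1 microscope at 37°C and 5% CO2. CellPathfinder machine-learning gating divided cells into Hoechst high-intensity objects or normal cells, normal cells into healthy, pyknosed or fragmented nuclei, and pyknosed cells into mitotic or apoptotic. Tubulin, mitochondrial-mass and membrane-permeability phenotypes are per cents of healthy-nucleus cells.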

[1] = 12 h, 1 µM, compound concentration 1 uM, replicate 1
[2] = 12 h, 1 µM, compound concentration 1 uM, replicate 2
[3] = 12 h, 10 µM, compound concentration 10 uM, replicate 1
[4] = 12 h, 10 µM, compound concentration 10 uM, replicate 2
[5] = 24 h, 1 µM, compound concentration 1 uM, replicate 1
[6] = 24 h, 1 µM, compound concentration 1 uM, replicate 2
[7] = 24 h, 10 µM, compound concentration 10 uM, replicate 1
[8] = 24 h, 10 µM, compound concentration 10 uM, replicate 2
[9] = 48 h, 1 µM, compound concentration 1 uM, replicate 1
[10] = 48 h, 1 µM, compound concentration 1 uM, replicate 2
[11] = 48 h, 10 µM, compound concentration 10 uM, replicate 1
[12] = 48 h, 10 µM, compound concentration 10 uM, replicate 2

C=C1/C(=C\C=C2/CCC[C@]3(C)[C@@H]([C@H](C)/C=C/[C@H](C)C(C)C)CC[C@@H]23)C[C@@H](O)C[C@@H]1O [DOXERCALCIFEROL]
Population Apoptotic (%) [1]: 53%
Population Fragmented Nuclei (%) [1]: 17%
Population Healthy Nuclei (%) [1]: 26%
Population Hoechst High Intensity Objects (%) [1]: 23%
Population Membrane Permeable-Phenotype (%) [1]: 3%
Population Mitochondria Different-Phenotype (%) [1]: 78%
Population Mitotic Cells (%) [1]: 46%
Population Normal (%) [1]: 76%
Population Pyknosed Nuclei (%) [1]: 55%
Population Tubulin-Different-Phenotype (%) [1]: 12%
Total Cell Count [1]: 156
Population Apoptotic (%) [2]: 10%
Population Fragmented Nuclei (%) [2]: 7%
Population Healthy Nuclei (%) [2]: 44%
Population Hoechst High Intensity Objects (%) [2]: 2%
Population Membrane Permeable-Phenotype (%) [2]: 4%
Population Mitochondria Different-Phenotype (%) [2]: 11%
Population Mitotic Cells (%) [2]: 89%
Population Normal (%) [2]: 97%
Population Pyknosed Nuclei (%) [2]: 48%
Population Tubulin-Different-Phenotype (%) [2]: 11%
Total Cell Count [2]: 240
Population Apoptotic (%) [3]: 50%
Population Fragmented Nuclei (%) [3]: 15%
Population Healthy Nuclei (%) [3]: 25%
Population Hoechst High Intensity Objects (%) [3]: 16%
Population Membrane Permeable-Phenotype (%) [3]: 2%
Population Mitochondria Different-Phenotype (%) [3]: 71%
Population Mitotic Cells (%) [3]: 49%
Population Normal (%) [3]: 83%
Population Pyknosed Nuclei (%) [3]: 59%
Population Tubulin-Different-Phenotype (%) [3]: 34%
Total Cell Count [3]: 180
Population Apoptotic (%) [4]: 13%
Population Fragmented Nuclei (%) [4]: 7%
Population Healthy Nuclei (%) [4]: 35%
Population Hoechst High Intensity Objects (%) [4]: 3%
Population Membrane Permeable-Phenotype (%) [4]: 6%
Population Mitochondria Different-Phenotype (%) [4]: 20%
Population Mitotic Cells (%) [4]: 86%
Population Normal (%) [4]: 96%
Population Pyknosed Nuclei (%) [4]: 56%
Population Tubulin-Different-Phenotype (%) [4]: 23%
Total Cell Count [4]: 211
Population Apoptotic (%) [5]: 52%
Population Fragmented Nuclei (%) [5]: 22%
Population Healthy Nuclei (%) [5]: 27%
Population Hoechst High Intensity Objects (%) [5]: 23%
Population Membrane Permeable-Phenotype (%) [5]: 0%
Population Mitochondria Different-Phenotype (%) [5]: 63%
Population Mitotic Cells (%) [5]: 47%
Population Normal (%) [5]: 76%
Population Pyknosed Nuclei (%) [5]: 50%
Population Tubulin-Different-Phenotype (%) [5]: 30%
Total Cell Count [5]: 170
Population Apoptotic (%) [6]: 10%
Population Fragmented Nuclei (%) [6]: 7%
Population Healthy Nuclei (%) [6]: 59%
Population Hoechst High Intensity Objects (%) [6]: 3%
Population Membrane Permeable-Phenotype (%) [6]: 9%
Population Mitochondria Different-Phenotype (%) [6]: 5%
Population Mitotic Cells (%) [6]: 89%
Population Normal (%) [6]: 96%
Population Pyknosed Nuclei (%) [6]: 32%
Population Tubulin-Different-Phenotype (%) [6]: 12%
Total Cell Count [6]: 305
Population Apoptotic (%) [7]: 39%
Population Fragmented Nuclei (%) [7]: 20%
Population Healthy Nuclei (%) [7]: 26%
Population Hoechst High Intensity Objects (%) [7]: 18%
Population Membrane Permeable-Phenotype (%) [7]: 7%
Population Mitochondria Different-Phenotype (%) [7]: 78%
Population Mitotic Cells (%) [7]: 60%
Population Normal (%) [7]: 81%
Population Pyknosed Nuclei (%) [7]: 52%
Population Tubulin-Different-Phenotype (%) [7]: 58%
Total Cell Count [7]: 191
Population Apoptotic (%) [8]: 25%
Population Fragmented Nuclei (%) [8]: 9%
Population Healthy Nuclei (%) [8]: 56%
Population Hoechst High Intensity Objects (%) [8]: 1%
Population Membrane Permeable-Phenotype (%) [8]: 10%
Population Mitochondria Different-Phenotype (%) [8]: 7%
Population Mitotic Cells (%) [8]: 74%
Population Normal (%) [8]: 98%
Population Pyknosed Nuclei (%) [8]: 34%
Population Tubulin-Different-Phenotype (%) [8]: 37%
Total Cell Count [8]: 255
Population Apoptotic (%) [9]: 46%
Population Fragmented Nuclei (%) [9]: 19%
Population Healthy Nuclei (%) [9]: 33%
Population Hoechst High Intensity Objects (%) [9]: 16%
Population Membrane Permeable-Phenotype (%) [9]: 0%
Population Mitochondria Different-Phenotype (%) [9]: 34%
Population Mitotic Cells (%) [9]: 53%
Population Normal (%) [9]: 83%
Population Pyknosed Nuclei (%) [9]: 47%
Population Tubulin-Different-Phenotype (%) [9]: 36%
Total Cell Count [9]: 180
Population Apoptotic (%) [10]: 9%
Population Fragmented Nuclei (%) [10]: 7%
Population Healthy Nuclei (%) [10]: 81%
Population Hoechst High Intensity Objects (%) [10]: 3%
Population Membrane Permeable-Phenotype (%) [10]: 4%
Population Mitochondria Different-Phenotype (%) [10]: 2%
Population Mitotic Cells (%) [10]: 90%
Population Normal (%) [10]: 97%
Population Pyknosed Nuclei (%) [10]: 11%
Population Tubulin-Different-Phenotype (%) [10]: 14%
Total Cell Count [10]: 601
Population Apoptotic (%) [11]: 42%
Population Fragmented Nuclei (%) [11]: 23%
Population Healthy Nuclei (%) [11]: 35%
Population Hoechst High Intensity Objects (%) [11]: 17%
Population Membrane Permeable-Phenotype (%) [11]: 5%
Population Mitochondria Different-Phenotype (%) [11]: 35%
Population Mitotic Cells (%) [11]: 57%
Population Normal (%) [11]: 82%
Population Pyknosed Nuclei (%) [11]: 40%
Population Tubulin-Different-Phenotype (%) [11]: 33%
Total Cell Count [11]: 193
Population Apoptotic (%) [12]: 22%
Population Fragmented Nuclei (%) [12]: 9%
Population Healthy Nuclei (%) [12]: 79%
Population Hoechst High Intensity Objects (%) [12]: 2%
Population Membrane Permeable-Phenotype (%) [12]: 6%
Population Mitochondria Different-Phenotype (%) [12]: 4%
Population Mitotic Cells (%) [12]: 77%
Population Normal (%) [12]: 97%
Population Pyknosed Nuclei (%) [12]: 11%
Population Tubulin-Different-Phenotype (%) [12]: 24%
Total Cell Count [12]: 475
